The source made the active and inactive calls. The calls are words filed in the database; no cut-off is given here.
What was measured:
[1] = Half life in human liver microsomes at 3 uM up to 45 mins in presence of NADPH by LC-MS/MS analysis; type: ADME, microsome
[2] = Half life in Sprague-Dawley rat liver microsomes at 3 uM up to 45 mins in presence of NADPH by LC-MS/MS analysis; type: ADME, microsome
[3] = molecular target: T1, Carnitine O-palmitoyltransferase 1, muscle isoform (Rattus norvegicus, UniProt Q63704); assay: Inhibition of Wistar rat heart mitochondrial CPT-1 assessed as reduction in conversion of palmitoyl CoA and L-carnitine into palmitoylcarnitine preincubated for 3 mins followed by L-carnitine and palmitoyl CoA addition measured for 3.5 mins by spectrophotometric analysis
T1 sequence (Q63704 whole entry): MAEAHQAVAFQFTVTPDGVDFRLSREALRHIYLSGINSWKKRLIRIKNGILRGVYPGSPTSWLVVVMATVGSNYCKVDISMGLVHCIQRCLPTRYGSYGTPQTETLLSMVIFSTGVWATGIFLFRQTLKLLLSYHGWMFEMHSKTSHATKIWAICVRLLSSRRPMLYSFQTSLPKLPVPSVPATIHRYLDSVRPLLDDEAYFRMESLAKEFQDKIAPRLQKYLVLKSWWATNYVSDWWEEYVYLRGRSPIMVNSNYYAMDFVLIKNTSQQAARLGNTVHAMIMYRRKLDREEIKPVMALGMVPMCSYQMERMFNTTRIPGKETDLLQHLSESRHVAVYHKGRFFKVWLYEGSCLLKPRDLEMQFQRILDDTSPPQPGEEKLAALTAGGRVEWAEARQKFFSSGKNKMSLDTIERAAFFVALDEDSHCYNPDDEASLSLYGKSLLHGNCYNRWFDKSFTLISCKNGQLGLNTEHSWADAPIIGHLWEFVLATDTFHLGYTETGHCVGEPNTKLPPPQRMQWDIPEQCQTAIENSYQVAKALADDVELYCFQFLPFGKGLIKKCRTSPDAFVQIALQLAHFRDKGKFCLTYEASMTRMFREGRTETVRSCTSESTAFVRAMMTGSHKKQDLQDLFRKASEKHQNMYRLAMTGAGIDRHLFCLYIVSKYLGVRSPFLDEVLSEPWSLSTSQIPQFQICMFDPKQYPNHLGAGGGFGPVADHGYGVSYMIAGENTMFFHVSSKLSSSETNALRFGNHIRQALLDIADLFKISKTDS

[4] = Stability of the compound in pH 7.4 PBS buffer at 37 degC after 1 hr; type: physicochemical; conditions: pH 7.4, 1 h
In short: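 Compound incubated 1 h in pH 7.4 PBS at 37 °C, then checked for decomposition.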

CYP2D6 = CYP2D6 (Homo sapiens, UniProt P10635); assay: Drug metabolism assessed as human CYP2D6-mediated compound degradation by measuring half life at 5 uM up to 45 mins in presence of NADPH by LC-MS/MS analysis; type: ADME
Sequence of CYP2D6 (P10635 whole entry, the tested form may be a part): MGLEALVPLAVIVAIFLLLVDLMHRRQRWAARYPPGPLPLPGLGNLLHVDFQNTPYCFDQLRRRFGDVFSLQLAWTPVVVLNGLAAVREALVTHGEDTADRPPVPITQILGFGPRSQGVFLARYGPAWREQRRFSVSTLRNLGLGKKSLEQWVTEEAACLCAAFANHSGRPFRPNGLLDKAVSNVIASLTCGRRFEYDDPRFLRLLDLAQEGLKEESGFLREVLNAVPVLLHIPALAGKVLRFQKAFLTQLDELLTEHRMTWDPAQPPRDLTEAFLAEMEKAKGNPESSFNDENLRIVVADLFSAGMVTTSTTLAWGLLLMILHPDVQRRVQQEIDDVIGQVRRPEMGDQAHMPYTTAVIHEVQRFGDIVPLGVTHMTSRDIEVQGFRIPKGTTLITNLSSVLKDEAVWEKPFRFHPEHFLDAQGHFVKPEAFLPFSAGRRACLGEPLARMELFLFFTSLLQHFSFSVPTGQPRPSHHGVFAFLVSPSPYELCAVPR

Heart = assay: Cardioprotective activity against Langendorff perfused C57BL/6 mouse heart assessed as lusitropic effect at 2 uM measured for 40 mins reperfusion period in presence of high fat; type: functional, tissue-based
In short: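 Isolated C57BL/6 hearts (25-30 g) retrogradely perfused at constant 80 mmHg, 37 °C, 95% O2/5% CO2, with modified Krebs containing 1.2 mM sodium palmitate conjugated to 3% BSA. After 10 min stabilisation, 30 min perfusion with control buffer or compound at 2 or 10 µM. LVdP/dt max and min derived from LV pressure over 40 min; mean ± SEM, n = 12-19, 1-way ANOVA with Bonferroni.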

Row | SMILES | half-life at 3 µM [1] [min] | half-life at 3 µM [2] [min] | IC50 [3] [µM] | Stability [4] | half-life at 5 µM (CYP2D6) [min] | Activity (Heart)
1 | C1CCC(C(CC2CCCCN2)C2CCCCC2)CC1.O=C(O)/C=C\C(=O)O (stereo unspecified) [PERHEXILINE MALEATE] | 98 | 10 | 32 |  |  | 
2 | c1ccc(C(CC2CCCCN2)C2CCCCC2)cc1 (stereo unspecified) | 56 | 4 |  | Stable |  | 
3 | FC1(F)CCCC(C(CC2CCCCN2)C2CCCCC2)C1 (stereo unspecified) | > 150 | 35 | 215 | Stable |  | 
4 | FC1CCC(C(CC2CCCCN2)C2CCCCC2)CC1 (stereo unspecified) | 65 | 11 |  | Unstable | 16 | 
5 | C1CCC(CC(C2CCCC2)C2CCC2)NC1 (stereo unspecified) | 51 | 7 |  | Stable |  | 
6 | FC1CCC(C(CC2CCCCN2)C2CCC(F)CC2)CC1 (stereo unspecified) |  |  |  | Unstable |  | 
7 | Fc1ccc(C(CC2CCCCN2)C2CCCCC2)cc1 (stereo unspecified) | 79 | 7 |  | Stable |  | 
8 | OC1CCC(C(CC2CCCCN2)C2CCCCC2)CC1 (stereo unspecified) |  |  | 475 |  |  | 
9 | C1CCC(C(CC2CCCCN2)C2CCCCC2)CC1 (racemic) |  |  |  |  |  | Active
10 | CC1(C)CCC(C(CC2CCCCN2)C2CCCCC2)CC1 (stereo unspecified) | 77 | 20 |  | Stable |  | 

From ChEMBL document CHEMBL4043075, “Development of Fluorinated Analogues of Perhexiline with Improved Pharmacokinetic Properties and Retained Efficacy” (J Med Chem, 2017)
